This is a sample that favours compounds with a hit; in the whole collection about 3.5% have one here.
FGF22 binding – binders of human FGF22 protein, primary screen, FGF22 synaptogenesis inhibitor project, biophysical, thermal shift, single point. recombinant FGF22 thermal shift, SYPRO orange fluorescence; percent of sucrose octasulfate shift, DMSO zero. Fibroblast growth factor 22 (Homo sapiens), Q9HCT0. hit rate 1.5% among 340,000. activity (Tm shift, normalised), % at 9.99 µM;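 active means mean Tm shift, scaled 0 neutral to 100 positive control, at about 1.3% or above, every replicate too, limit read from the data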
Target sequence (Q9HCT0 whole entry, looked up): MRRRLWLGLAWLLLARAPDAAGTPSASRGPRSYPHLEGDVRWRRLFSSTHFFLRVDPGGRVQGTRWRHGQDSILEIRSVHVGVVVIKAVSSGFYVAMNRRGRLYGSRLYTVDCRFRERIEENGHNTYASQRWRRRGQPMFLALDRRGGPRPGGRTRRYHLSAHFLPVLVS
ERAP1 HTS inh – human ERAP1 aminopeptidase inhibitors, primary screen, biochemical, single point, plate reader; Endoplasmic reticulum aminopeptidase 1 (Homo sapiens), Q9NZ08; AID 652197, 2013; inhibition, % at 10.7 µM; hit rate 0.15% among 340,000; recombinant ERAP1, Leu-AMC fluorescence, 60 min;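 active means mean replicate inhibition of at least 30%, or all replicates individually reaching that 30% level; inactive means mean below 30% and not every replicate reaching it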;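 further: 0% = neutral control wells and 100% = L-leucinethiol positive control wells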
rRNA inh HTS – reduced GFP signal of wild-type E. coli, primary screen, bacterial rRNA inhibitor project, GFP/RFP fluorescence, OD600, single point; hit rate 1.6% among 350,000; E. coli WT GFP vs humanized-ribosome RFP mutants, 24 h; stronger effect = lower value; DMSO median 0, no signal -100; AID 720706, 2013; GFP signal change (wild-type ribosome), % (concentration not given with the values);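 active means significant combined selectivity score with lowered wild-type GFP, culture density cut under 30%, mutant RFP and density less affected; inactive means any of these conditions unmet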
Cneo AK release – Cryptococcus neoformans cell lysis inducers, primary screen, AK release luminescence, single concentration; C. neoformans lysis, adenylate kinase release luminescence, 4 h; normalised: neutral wells 0, clomiphene wells 100; lysis activity, % at 15 µM; hit rate 0.2% among 360,000;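 active means mean lysis activity across replicates of at least 80%, whatever share of replicates individually reach that level; inactive means mean lysis activity below 80%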
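Test system: log-phase Cryptococcus neoformans yeast cells. Input: 5 × 10^6 yeast cells/mL. Medium: fresh YPD growth medium. Doses: single dose. Incubation: static 4 h at 37 °C with compound, 1 h detection. Measured by: luminescent adenylate kinase detection reagent. Read-out: signal increase indicating cell lysis. Benchmarks: Clomiphene.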
Env fusion inh – inhibitors of HIV-1 Env-driven cell-cell fusion, primary screen, HeLa-JRFL effector, CEM21 target cells, luciferase | inhibition, % at 12.3 µM | hit rate 1.1% among 360,000;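 active means mean replicate inhibition score of at least 50 and every replicate individually at or above 50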;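 further: 0% = plate neutral controls and 100% = maraviroc near 300 nM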
PGC1a acetyl inh – inhibitors of PGC1a acetylation signal, primary screen, cell-based, U2OS, AlphaScreen, inhibitor mode | AlphaScreen anti-acetyl-lysine; with virally co-expressed GCN5 acetyltransferase | hit rate 0.17% among 350,000 | inhibition, % at 15.6 µM;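 active means every replicate shows inhibition of at least 40%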;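 further: 0% = neutral control wells and 100% = positive control wells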
* marks the source's active call; other numbers are inactive results; · = not tested or not shown; [ ] = remark or other dose.

SMILES	FGF22 binding	ERAP1 HTS inh	rRNA inh HTS	Cneo AK release	Env fusion inh	PGC1a acetyl inh
COc1cc(C(=O)O[C@H]2CC(C)=CC[C@@]3(C)CC[C@@](O)(C(C)C)[C@H]23)ccc1O	0.3	-2.0	-2.0	3.9	88.2*	-21.0
O=C(CCc1ccccc1)c1nnc(-c2ccccc2)o1	0.2	0.9	-23.1*	·	-2.6	16.9
Cc1cccc([C@@H]2[C@@H]3C(=O)N(Cc4ccccc4)C(=O)[C@@H]3[C@]3(C)C(=O)N(c4cccc(F)c4)C(=O)N23)c1	-0.3	0.5	-2.8	1.1	50.2	6.9
CCOC(=O)CC1(C)OCC(C[N+]2(C)CCCCC2)O1 (stereo unspecified)	0.6	96.0*	29.5	·	2.5	·
COc1ccc(C(=O)c2cc([N+](=O)[O-])ccc2N2CCOCC2)cc1	-0.2	1.8	-19.1*	·	-6.1	·
CCOC(=O)c1oc2ccccc2c1NC(=O)c1ccccc1OC	-0.2	-0.2	·	·	·	0.8
CCOc1ccc(C(=O)C2CCN(C(=O)c3ccccc3C(=O)O)CC2)cc1	·	·	·	0.0	-36.5	0.8
COc1ccc(CCn2ccc(O)c(Cc3ccc(Cl)cc3)c2=O)cc1OC	0.1	2.6	-29.4*	0.7	-20.1	15.5
O=C1COc2ccc(-c3n[nH]c(=O)c4ccccc34)cc2N1	43.2*	-7.1	12.4	·	4.9	1.9
CCN1C(=O)[C@H]2[C@@H](c3ccc(C)cc3)N3C(=O)N(c4ccc(C)cc4)C(=O)[C@@]3(Cc3ccc(Cl)cc3)[C@H]2C1=O	0.0	-2.6	-27.9*	0.8	-9.7	-3.3
CO/N=C/c1ccc(N2CCN(C(=O)c3ccc(Cl)cc3Cl)CC2)c([N+](=O)[O-])c1	·	·	·	-0.3	78.1*	·
Cc1cccc(S(=O)(=O)N2C[C@@H]3N[C@H](C2)C3c2ccc(-c3cccnc3)cc2)c1 (stereo partly specified)	·	4.2	-0.2	·	·	0.2
Cn1c(=O)c([N+](=O)[O-])c(N2CCSCC2)c2ccccc21	-0.1	4.0	16.2	-0.7	14.2	·
CCCCN(c1ccccc1)c1ncnc(N)c1[N+](=O)[O-]	0.3	-0.5	13.2	2.9	·	52.0*
O=C(NC(=S)Nc1ccc(CN2CCOCC2)cc1)c1ccco1	0.0	0.8	-3.9	-0.2	-17.7	-9.4
O=C(O)c1ccc(N2C(=O)CC(N3CCN(c4cccc(Cl)c4)CC3)C2=O)cc1 (stereo unspecified)	0.0	1.4	4.7	0.9	9.7	-5.4
CCOc1ccc(C(=O)c2cc([N+](=O)[O-])ccc2N2CCOCC2)cc1	-0.1	0.1	-15.3	·	-338.8	·
C[C@@]12C(=O)N(Cc3ccccc3)CC(=O)N1[C@H]1c3ccccc3OC[C@@H]1[C@@H]2c1ccccc1	-0.5	-2.0	-1.8	-1.0	104.1*	·
CC(=O)Nc1ccc(NC(=O)COc2ccc(-c3ccc(C#N)cc3)cc2)cc1	-0.2	-2.0	1.5	-3.0	3.6	-6.6
Cc1ccc(C(C(=O)NC2CCCC2)N(Cc2ccc(F)cc2)C(=O)c2snc(C(N)=O)c2N)o1 (stereo unspecified)	0.0	-4.0	4.3	-2.4	64.8*	·
COc1cccc(/C(O)=C2\C(=O)C(=O)N(c3ccccn3)C2c2ccccc2OC)c1 (stereo unspecified)	·	·	·	1.1	-31.5	-2.1
COc1ccc(C(C(=O)NC2CCCCC2)n2c(=O)c(-c3ccco3)nc3ccccc32)cc1 (stereo unspecified)	-0.4	-1.6	6.7	·	2.6	·
O=C(Nc1cccc(NC(=O)c2ccco2)c1)c1cccc(Br)c1	43.2*	-24.4	-7.0	-1.6	23.4	·
CCOC(=O)NC(=O)/C(C#N)=C/c1ccc(N(C)C)cc1	·	-0.1	12.3	0.1	3.5	15.5
Cc1ccc(-c2nc(NC(=O)c3nn(C)cc3[N+](=O)[O-])sc2C)cc1C	0.0	-1.4	-13.9	1.0	·	91.2*
COCCCn1c(C(=O)N2CCOCC2)cc2c(=O)n3ccccc3nc21	0.0	54.4*	1.2	3.9	-5.1	0.6
